# Data reported in publication PMC3169012 (European journal of pharmacology, 2011).
# Entries after “also recorded” stand apart in the source; their conditions may differ. Positions of bridges follow the written chain, without caps; N, C: chain ends. No end group written: not given here.
# Columns and labels:
# LAD2 mast cells [1] = experiment: Degranulation; format: cell-based, human; details: 30 min, β-hexosaminidase release; for degranulation: different concentrations, 3 – 4 experiments
# How it was run: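 LAD2 cells, kept in StemPro-34 with 100 ng/ml SCF, were seeded at 5 × 10^3 per well overnight with human IgE (1 µg/ml). After washing, they were exposed for 30 min to graded test-compound concentrations in buffer with 0.1% BSA. Released β-hexosaminidase was assayed with 1 mM p-nitrophenyl-N-acetyl-β-D-glucosamine (1.5 h, 37°C), stopped with 0.1 M Na2CO3/NaHCO3, and read at A405. Values are percent of the 0.1% Triton X-100 lysate total, mean ± S.E.M of 3–4 experiments.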
# LAD2 mast cells [2] = experiment: Ca^2+ mobilization in LAD2 mast cells; format: cell-based, human; details: indo-1 AM, C3a 10 nM, E7 1 µM, representative of 3 experiments; for intracellular Ca^2+ mobilization: 355/410 nm, E7S 1 µM, compound 48/80 1 µg/ml
# How it was run: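 LAD2 cells were kept in StemPro-34 with supplements, 2 mM L-glutamine, penicillin, streptomycin and 100 ng/ml SCF, hemi-depleted weekly. Cells at 0.2 × 10^6/ml were loaded with 1 µM indo-1 AM plus 1 µM pluronic F-127 for 30 min at room temperature, washed and resuspended in HEPES-buffered saline. C3a (10 nM) or test peptide (1 µM) was added at marked times. Fluorescence was read at excitation 355 nm and emission 410 nm.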
# HMC-1 cells [3] = experiment: Ca^2+ mobilization in HMC-1 cells; format: cell-based, human; details: representative of 3 experiments; for intracellular Ca^2+ mobilization: indo-1 AM, 355/410 nm, C3a 10 nM, E7 1 µM, E7S 1 µM, compound 48/80 1 µg/ml
# How it was run: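 HMC-1 cells were grown in IMDM with 10% FCS, 2 mM L-glutamine, penicillin and streptomycin. Cells at 1 × 10^6/ml were loaded with 1 µM indo-1 AM plus 1 µM pluronic F-127 for 30 min at room temperature, then washed and resuspended in HEPES-buffered saline. Stimuli were added sequentially at marked times: C3a 10 nM, test peptide 1 µM, test secretagogue 1 µg/ml. Fluorescence was read at excitation 355 nm and emission 410 nm.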
# HA-tagged human MrgX1 = experiment: Degranulation of RBL-2H3 cells stably expressing MrgX1; format: cell-based; details: RBL-2H3 expressing MrgX1; for degranulation: peptides 1 µM, compound 48/80 100 ng/ml or antigen DNP-BSA 30 ng/ml, 30 min, representative of 3 experiments
# HA-tagged human MrgX2 = experiment: Degranulation of RBL-2H3 cells stably expressing MrgX2; format: cell-based; details: RBL-2H3 expressing MrgX2; for degranulation: peptides 1 µM, compound 48/80 100 ng/ml or antigen DNP-BSA 30 ng/ml, 30 min, representative of 3 experiments
# How it was run: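 RBL-2H3 cells were nucleofected with HA-tagged receptor plasmid, selected in G418 (1mg/ml) and sorted by anti-HA staining for equivalent expression. 5 × 10^4 cells were primed overnight with mouse anti-DNP IgE (1 µg/ml), washed and stimulated 30 min in 0.1% BSA buffer. Supernatant β-hexosaminidase was read with 1 mM p-nitrophenyl-N-acetyl-β-D-glucosamine (1.5 h, 37°C), stopped with carbonate buffer, A405, as percent of Triton X-100 lysate total.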
# mast cell = details: ref Hartmann et al., 1997; Nilsson et al., 1996; cited from earlier work
# [4] = tested on: peripheral blood CD34^+ cell-derived mast cells; details: ref Fukuoka et al., 2008, Lappalainen et al., 2007, Oskeritzian et al., 2005, Venkatesha et al., Woolhiser et al., 2004; cited from earlier work
# [5] = tested on: bone marrow-derived mast cells; details: ref Erdei et al., 2004, Soruri et al., 2008; cited from earlier work
# [6] = tested on: rat basophilic leukemia, RBL-2H3 cells; details: ref Erdei et al., 2004, Soruri et al., 2008; cited from earlier work
# HMC-1 cells [7] = details: ref Ahamed et al., 2004, Ali et al., 2000; cited from earlier work
# [8] = tested on: CD34^+-derived human mast cells; experiment: Degranulation; format: cell-based; details: 30 min, E7 or E7S 1 µM, 3 – 4 experiments
# How it was run: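 Primary mast cells were grown 7–10 weeks from human CD34+ progenitors in StemPro-34 with SCF and IL-6 (100 ng/ml each), plus IL-3 (30 ng/ml) in the first week only. Cells (5 × 10^3 per well) were primed overnight with human IgE (1 µg/ml), washed, and stimulated 30 min in 0.1% BSA buffer with test peptides at 100 nM or 1 µM. β-Hexosaminidase release was measured at 405 nm and expressed as percent of lysate total, mean ± S.E.M of 3–4 experiments.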
# [9] = ref Lu et al., 1984; cited from earlier work
# MrgX2 [10] = details: requires tryptophan and a positively charged residue; ref Subramanian, 2011; cited from earlier work
# C5a receptor = details: ref Subramanian, 2011; cited from earlier work
# MrgX2 [11] = details: 2003, cited from earlier work; for structural requirement for MrgX2 activation: ref Robas et al.
# MrgX1 = details: ref Lembo et al., 2002; Robas et al., 2003; cited from earlier work
# guinea pig platelet = details: ref Ember et al., 1991; cited from earlier work
# guinea pig skin = details: ref Ember et al., 1991; cited from earlier work
# C3a receptor [12] = details: guinea pig ileum, C3a versus C5a; ref Ember et al., 1991; cited from earlier work
# C3a receptor [13] = details: versus C3a receptor agonist peptide (C3aP), ref Ember et al., 1991; cited from earlier work
# [14] = tested on: mock transfected RBL-2H3 cells; experiment: Degranulation of mock transfected RBL-2H3 cells; format: cell-based, rat; details: C3a 100 nM, peptides 1 µM, compound 48/80 100 ng/ml or antigen DNP-BSA 30 ng/ml, 30 min, representative of 3 experiments
# How it was run: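 Rat RBL-2H3 cells, grown in DMEM with 10% FBS and mock-transfected, were seeded at 5 × 10^4 per well and sensitised with anti-DNP IgE (1 µg/ml, 16 h). After washing, they were challenged 30 min in 0.1% BSA buffer with test agents or DNP-BSA antigen. Supernatant β-hexosaminidase was assayed with 1 mM p-nitrophenyl-N-acetyl-β-D-glucosamine (1.5 h, 37°C) at A405, relative to a 0.1% Triton X-100 lysate. Data are representative of 3 experiments.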
substance,measurement,setting,value
"C3a: purified human anaphylatoxin C3a, from Complement Technology",degranulation,LAD2 mast cells [1],"induced Ca^2+ mobilization and degranulation in a differentiated human mast cell line, LAD2; also recorded: induced a dose-dependent degranulation of LAD2 mast cells"
same,intracellular Ca^2+ mobilization,LAD2 mast cells [2],induced Ca^2+ mobilization; also recorded: induced rapid Ca^2+ responses in LAD2 cells which peaked within seconds after stimulation
same,"duration/magnitude of Ca^2+ response, C3a versus E7",LAD2 mast cells [2],markedly reduced
same,Ca^2+ response to C3a added after E7S or compound 48/80,HMC-1 cells [3]; C3a 10 nM as second stimulus,fully responsive to C3a
same,intracellular Ca^2+ mobilization,HMC-1 cells [3],"caused Ca^2+ mobilization in an immature mast cell line, HMC-1; also recorded: induced Ca^2+ mobilization of similar magnitude and duration in HMC-1 cells"
same,degranulation by C3a,HA-tagged human MrgX1; C3a (1 µM) in text,did not activate RBL-2H3 cells expressing MrgX1 or MrgX2; also recorded: at concentrations up to 1 µM did not induce degranulation in cells expressing either human MrgX1 or MrgX2
same,degranulation by C3a,HA-tagged human MrgX2; C3a (1 µM) in text,did not activate RBL-2H3 cells expressing MrgX1 or MrgX2; also recorded: at concentrations up to 1 µM did not induce degranulation in cells expressing either human MrgX1 or MrgX2
same,mast cell chemoattractant activity,mast cell,one of the most potent mast cell chemoattractants known
same,degranulation,[4],induces degranulation
same,degranulation,[5],does not induce degranulation
same,degranulation,[6],does not induce degranulation
same,Ca^2+ mobilization,HMC-1 cells [7],responds to C3a for a transient Ca^2+ mobilization
LRAGSRYKKWALKWG [E7S],degranulation,LAD2 mast cells [1],also induced mast cell degranulation in a dose-dependent manner
same,degranulation of primary mast cells,[8],these peptides induced degranulation in primary mast cells
same,intracellular Ca^2+ mobilization,LAD2 mast cells [2],induced robust and sustained Ca^2+ responses in LAD2 mast cells
same,intracellular Ca^2+ mobilization,HMC-1 cells [3],did not initiate Ca^2+ responses in this cell line
same,degranulation,HA-tagged human MrgX2,"responded to CST, E7, E7S and compound 48/80"
NYITELRRQHARASHLGLAR [C3aP],degranulation,LAD2 mast cells [1],"as with LAD2 cells, these peptides induced degranulation"
same,degranulation of primary mast cells,[8],these peptides induced degranulation in primary mast cells
same,biological potency compared with natural C3a,[9],expresses biological potency equal to natural C3a
PMX-53,activation of human mast cells via MrgX2,MrgX2 [10],activates human mast cells via MrgX2
same,C5a receptor antagonism,C5a receptor,potent C5a receptor antagonist
"Pro-[Cys-Lys-Asn-Phe-Phe-Trp-Lys-Thr-Phe-Ser-Ser-Cys]-Lys (disulfide) (PCKNFFWKTFSSCK; disulfide 2-13) [CST, Cortistatin-14]",degranulation,HA-tagged human MrgX2,"responded to CST, E7, E7S and compound 48/80"
same,ligand of MrgX2,"MrgX2 [11]; ref Lembo et al., 2002, Robas et al.",Ligands for MrgX1 and MrgX2 have been identified
same,structural requirement for MrgX2 activation,MrgX2 [11],both the N-terminal proline and the C-terminal lysine are required for MrgX2 activation
"Tyr-Gly-Gly-Phe-Met-Arg-Arg-Val-Gly-Arg-Pro-Glu-Trp-Trp-Met-Asp-Tyr-Gln-Lys-Arg-Tyr-Gly [BAM-22P, Bovine Adrenal Medulla Docosapeptide]",degranulation,HA-tagged human MrgX1,responded only to BAM-22P and compound 48/80 for degranulation
same,ligand of MrgX1,MrgX1,Ligands for MrgX1 and MrgX2 have been identified
WWGKKYRASKLGLAR [E7],potency for mast cell degranulation compared with C3a,LAD2 mast cells [1],its potency for mast cell degranulation was lower than that of C3a
same,degranulation,LAD2 mast cells [1],"induced Ca^2+ mobilization and degranulation in a differentiated human mast cell line, LAD2; also recorded: induced a dose-dependent increase in degranulation in LAD2 mast cells"
same,degranulation of primary mast cells,[8],these peptides induced degranulation in primary mast cells
same,intracellular Ca^2+ mobilization,LAD2 mast cells [2],induced Ca^2+ mobilization; also recorded: induced rapid Ca^2+ responses in LAD2 cells which peaked within seconds after stimulation
same,"duration/magnitude of Ca^2+ response, C3a versus E7",LAD2 mast cells [2],prominent and sustained response
same,intracellular Ca^2+ mobilization,HMC-1 cells [3],"caused Ca^2+ mobilization in an immature mast cell line, HMC-1; also recorded: induced Ca^2+ mobilization of similar magnitude and duration in HMC-1 cells"
same,degranulation,HA-tagged human MrgX2,"activated RBL-2H3 cells expressing MrgX2; also recorded: responded to CST, E7, E7S and compound 48/80"
same,increase in guinea pig platelet aggregation activity compared to C3aP,guinea pig platelet,~ 1500%
same,concentrations required to induce vascular permeability compared to C3aP,guinea pig skin,much lower concentrations of E7 were required to induce vascular permeability in guinea pig skin
same,cross-desensitization of ileum contraction,C3a receptor [12],cross-desensitized the ability of C3a but not C5a to induce guinea pig ileum contraction
same,potency relative to C3aP in guinea pigs,C3a receptor [13],12 –15 fold
"antigen: antigen (DNP-BSA, 30 ng/ml) on anti-DNP specific IgE-primed cells",degranulation,[14],responded to antigen for degranulation
same,degranulation,HA-tagged human MrgX1,responded to antigen for degranulation
same,degranulation,HA-tagged human MrgX2,responded to antigen for degranulation
cortistatin-17 [CST-17],structural requirement for MrgX2 activation,MrgX2 [11],both the N-terminal proline and the C-terminal lysine are required for MrgX2 activation
